IDE act: IDE (human) activation, cell-based; P14735; HEK cells, FAbeta-B cleavage, fluorescence polarization; 0% vehicle, 100% cell-free pure enzyme wells; activation, % at 5.96 µM; actives 0.073% (n = 340,000); AID 493087;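 active means activation above the mean of all tested compounds plus 3 SD, set per screening campaign, cut at about 17% in these data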
Target sequence (P14735 whole entry, looked up): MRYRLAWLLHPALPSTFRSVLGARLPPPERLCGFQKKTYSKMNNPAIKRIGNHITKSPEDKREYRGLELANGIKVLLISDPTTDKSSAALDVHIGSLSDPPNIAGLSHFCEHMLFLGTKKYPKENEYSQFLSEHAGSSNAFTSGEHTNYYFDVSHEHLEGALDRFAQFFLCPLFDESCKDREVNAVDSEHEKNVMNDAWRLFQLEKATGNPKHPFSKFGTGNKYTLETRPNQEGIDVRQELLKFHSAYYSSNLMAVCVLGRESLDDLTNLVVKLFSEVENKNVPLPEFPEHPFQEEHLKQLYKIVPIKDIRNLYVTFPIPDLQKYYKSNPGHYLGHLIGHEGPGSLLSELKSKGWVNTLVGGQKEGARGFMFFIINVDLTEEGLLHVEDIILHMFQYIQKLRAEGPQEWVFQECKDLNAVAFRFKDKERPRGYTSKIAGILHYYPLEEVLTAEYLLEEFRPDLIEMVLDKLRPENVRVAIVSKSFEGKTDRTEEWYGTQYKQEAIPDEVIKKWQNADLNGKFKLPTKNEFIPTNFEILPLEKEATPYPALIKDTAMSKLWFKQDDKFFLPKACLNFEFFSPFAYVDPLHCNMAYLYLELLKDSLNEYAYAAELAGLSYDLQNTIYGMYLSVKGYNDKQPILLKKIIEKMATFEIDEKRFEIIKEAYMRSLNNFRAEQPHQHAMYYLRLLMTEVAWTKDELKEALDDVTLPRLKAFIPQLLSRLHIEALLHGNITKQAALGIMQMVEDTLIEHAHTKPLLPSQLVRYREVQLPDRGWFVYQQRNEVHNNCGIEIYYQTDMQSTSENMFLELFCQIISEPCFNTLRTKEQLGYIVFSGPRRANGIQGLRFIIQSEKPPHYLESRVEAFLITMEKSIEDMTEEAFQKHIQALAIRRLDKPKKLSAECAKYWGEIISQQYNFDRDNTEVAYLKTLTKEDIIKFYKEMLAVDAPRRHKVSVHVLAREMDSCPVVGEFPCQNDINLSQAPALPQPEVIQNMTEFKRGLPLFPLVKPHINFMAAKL
CR mimetic SO: yeast age-related superoxide inhibition as caloric restriction mimetic. AID 2690. S. cerevisiae aged cells, superoxide DHE fluorescence; stronger effect = lower value. actives 0.18% (n = 330,000). superoxide response (% of plate mean), % at 10 µM;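 active means superoxide response under a set limit, about three screen SD below normal, cut at about 65% in these data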;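 further: yeast aged for seven days with compound at 30 °C before DHE staining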
HDAC3 inhib: inhibitors of human histone deacetylase 3. O15379. recombinant HDAC3, fluorogenic peptide/trypsin coupled, fluorescence. inhibition, % at 8.3 µM. actives 0.15% (n = 320,000); in the data active means inhibition above about 26%, passing the limit was not always enough
Tb MetRS inh: Trypanosoma brucei MetRS inhibition | purified T. brucei MetRS, ATP depletion, Kinase-Glo luminescence | inhibition, % at 11.9 µM | actives 0.4% (n = 360,000) | AID 624268;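 active means inhibition above a per-plate cutoff of the control wells' mean inhibition plus 3 SD, cut at about 5.5% in these data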
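Material: T. brucei methionyl-tRNA synthetase, purified; reagent: substrates ATP, L-methionine and bulk Escherichia coli tRNA; dosing: 11.9 µM single point; timing: 15 min plus 2 h at 25 °C; detection: luminescence of leftover ATP; evaluation: % inhibition; control set: DMSO-only wells as low control; replicates: singlicate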
IDE cell inh: inhibits human insulin-degrading enzyme in HEK cells | P14735 | FAbetaB cleavage, fluorescence polarization | inhibition, % at 5.59 µM | actives 0.41% (n = 320,000) | AID 434962;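 active means percent inhibition above the average of all tested compounds plus 3 SD, set per screening campaign, cut at about 16% in these data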;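 further: IDE supplied by intact live HEK cells; FP after avidin binding of uncleaved biotin substrate so inhibition keeps polarization high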
Efflux pump mplx: antifungal efflux pump inhibition, Nile Red retention | S. cerevisiae Candida pump triplex | inhibition, % at 10 µM | actives 0.44% (n = 330,000) | AID 485275;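 active means plate passing quality check with inhibition over a set limit, or well fluorescence over plate mean plus 4 SD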;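 further: Nile Red retained in pooled yeast measured as flow cytometry median fluorescence; higher means more Nile Red kept so more efflux inhibition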
Cmpd fluor yeast: counter-screen for efflux pump inhibitors: compound fluorescence. S. cerevisiae AD/pABC3, flow cytometry. actives 4% (n = 1,700). shares compounds with Efflux pump mplx. AID 588517. fluorescence ratio to DMSO, % at 10 µM;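 active means fluorescence ratio to DMSO above its plate's cutoff, the plate mean ratio plus 5 SD, cut at about 210% in these data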;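 further: unstained yeast with no Nile Red so the signal is compound autofluorescence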
CaMdr1 efflux inh: blocks the Candida albicans Mdr1 efflux pump in yeast | shares compounds with Efflux pump mplx | actives 1% (n = 1,700) | inhibition, % at 10 µM | S. cerevisiae AD/CaMDR1, Nile Red efflux, flow cytometry; in the data active means inhibition above about 26%;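 further: higher means more Nile Red retained so more efflux inhibition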
Cdr2 pump inh: inhibitors of Candida albicans Cdr2 efflux pump; shares compounds with Efflux pump mplx; actives 4% (n = 1,700); S. cerevisiae AD/CaCDR2, Nile Red retention, flow cytometry; Nile Red retention ratio vs DMSO, % at 10 µM; in the data active means Nile Red retention ratio vs DMSO above about 190%;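 further: higher ratio means more blocking of Cdr2 efflux of the dye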
Cdr1 pump inh: Candida Cdr1 efflux pump inhibition; S. cerevisiae AD/CaCDR1, Nile Red efflux, flow cytometry; actives 1% (n = 1,700); inhibition, % at 10 µM; shares compounds with Efflux pump mplx;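 active means inhibition above the screen-wide mean plus twice its standard deviation, cut at about 32% in these data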
Hits are given with their value; 0 = inactive; - = not tested or not shown; + = active, no number. Compounds with a hit are over-represented: about 1.4% of the library has one in this group of screens.

SMILES	IDE act	CR mimetic SO	HDAC3 inhib	Tb MetRS inh	IDE cell inh	Efflux pump mplx	Cmpd fluor yeast	CaMdr1 efflux inh	Cdr2 pump inh	Cdr1 pump inh
COc1ccc(NC(=O)NNC(=O)CCC(=O)Nc2ccccc2Cl)cc1	0	0	0	0	0	0	-	-	-	-
COc1ccc(N2CCN(C(=O)C3CCN(S(=O)(=O)c4ccc(F)cc4)CC3)CC2)cc1	0	0	0	0	0	0	-	-	-	-
COC(=O)c1ccc(CNC(=O)COC(=O)CCC2CCCC2)cc1	0	0	0	0	0	17	0	0	0	0
COc1ccc(S(=O)(=O)N/N=C(/C)c2ccncc2)cc1	0	0	0	0	0	5.7	0	0	0	0
O=C(O)C(Cc1c[nH]c2ccccc12)NS(=O)(=O)c1cccc2nsnc12 (stereo unspecified)	0	0	0	0	0	24	0	0	0	0
O=C(CCS(=O)(=O)c1ccccc1F)Nc1ccc(N2CCN(Cc3ccccc3)CC2)cc1	0	0	0	0	0	1.9	0	0	0	0
CN1CCc2c(C#N)c(N3CCCCC3)nc(N3CCOCC3)c2C1	-	0	0	-	0	0	-	-	-	-
COc1cccc(CNC(=O)C2CCN(S(=O)(=O)c3ccc4c(c3)C(C)(C)C(=O)N4C)CC2)c1	-	-	-	0	-	-	-	-	-	-
O=C1CC(c2ccc(F)cc2)CC(O)=C1C=NCCN1CCN(C(=O)Nc2ccccc2)CC1 (stereo unspecified)	0	0	0	0	0	0	-	-	-	-
CCCc1c(C(=O)N/N=C/c2cccnc2)nnn1-c1nonc1N	0	0	0	0	0	0	-	-	-	-
Cc1ccc(CNC(=O)c2cc(-c3ccccc3C)nn2CC2CC(c3cccnc3)=NO2)cc1 (stereo unspecified)	0	0	0	0	0	0	-	-	-	-
Cc1ccc2c(c1)cc1c(=O)n(CC(=O)NCc3ccccn3)nc(C)n12	0	0	0	0	0	0	-	-	-	-
CC(=O)Nc1ccc(C(=O)OCC(=O)c2ccc(F)cc2)cc1	0	0	0	0	0	32	0	0	0	0
O=C(CSc1ncnc2ccccc12)NCc1ccco1	0	0	0	0	0	0	-	-	-	-
Nn1c(COc2ccccc2F)nnc1SCC(=O)NC1CCCC1	0	0	0	0	0	0	-	-	-	-
O=C(c1sc2ccccc2c1Cl)N1CCN(c2ccc(F)cc2)CC1	0	0	0	0	0	0	-	-	-	-
O=C(Cc1ccccc1)Nc1ccc(NC(=O)c2ccc(Br)cc2)cc1	0	0	0	0	0	0	-	-	-	-
COc1ccc2cc3cc(C(=O)N4CCN(Cc5ccc6c(c5)OCO6)CC4)oc3nc2c1	0	0	0	0	0	0.6	0	0	0	0
CN(C)C(=O)c1ccccc1Sc1cc(Cl)ccc1Cl	0	0	0	0	0	0	-	-	-	-
COc1ccc(S(=O)(=O)N(C)C[C@H]2Oc3c(NC(=O)NC4CCCCC4)cccc3C(=O)N([C@H](C)CO)C[C@@H]2C)cc1	0	0	0	0	0	131	0	28	0	0
Cc1cc2nc3s/c(=C/c4ccc(-c5ccccc5C(=O)O)o4)c(=O)n3c2cc1C	0	0	0	0	0	0.9	0	0	0	0
CC(=O)Nc1ccc(C(=O)N/N=C/c2ccc(F)cc2)cc1	0	0	0	0	0	0.6	0	0	0	0
Cc1cc([N+](=O)[O-])nn1CC(=O)NCCCN1CCOCC1	0	0	0	0	0	0	-	-	-	-
CCN1/C(=C/c2ccc3cc(C)ccc3[n+]2CC)Sc2ccc3sccc3c21	0	0	0	0	0	3.6	+	0	0	0
Cc1cc(NC(=O)CCC(=O)N(Cc2ccco2)C(C(=O)NC2CCCCC2)c2ccccc2)no1 (stereo unspecified)	0	0	0	0	0	0	0	0	0	0
SMILES	IDE act	CR mimetic SO	HDAC3 inhib	Tb MetRS inh	IDE cell inh	Efflux pump mplx	Cmpd fluor yeast	CaMdr1 efflux inh	Cdr2 pump inh	Cdr1 pump inh
C/C(=N\NS(=O)(=O)c1ccc(Br)cc1)c1ccncc1	0	0	0	0	0	0	-	-	-	-
c1ccc(C2CCCN(Cc3nc(CC4CC4)no3)CC2)cc1 (stereo unspecified)	0	0	0	0	0	0	-	-	-	-
CC1(C)NC(=O)N(CCCCOc2ccc(Br)cc2Cl)C1=O	0	0	0	0	0	0	-	-	-	-
C[C@@H]1CC=C[C@H]2[C@H]1C(=O)N(Cc1ccccc1)[C@H]2c1ccc(/C=C/c2ccccc2)cc1F	0	0	0	0	0	0	-	-	-	-
CCOc1ccccc1C(=O)NCC(=O)NCCSc1ccc(Br)cc1	0	-	-	0	-	-	-	-	-	-
CC(C)(C)C(=O)NNC(=O)CCCOc1ccc(Cl)cc1Cl	0	0	0	0	0	0	-	-	-	-
COc1ccc(NC(=O)COC(=O)CCCOc2ccc(Cl)cc2Cl)cc1Cl	0	0	0	0	0	0	-	-	-	-
N#C/C(=C\c1cccs1)c1nc2ccccc2[nH]1	0	0	0	0	0	0	-	-	-	-
CC(=O)Nc1cccc(NC(=O)c2cc(-c3cccnc3)nc3ccc(Br)cc23)c1	0	0	0	0	0	0	-	-	-	-
Cc1cc(C(=O)O)n(C(C)(C)C)n1	0	0	0	0	0	2.0	0	0	0	0
CCn1c(SCC(=O)N/N=C/C(C)=C/c2ccco2)nnc1-c1ccccc1	0	0	0	0	0	0.8	0	0	0	0
c1ccc(C(c2ccccc2)c2noc(CN3CCC(c4ccncc4)CC3)n2)cc1	0	0	0	0	0	5.2	0	0	0	0
CC(C)(C)NC(=O)C(c1cc2ccccc2o1)n1c(=O)c(-c2ccccc2)nc2ccccc21 (stereo unspecified)	-	-	-	0	-	-	-	-	-	-
O=[N+]([O-])c1ccc(N2CCc3ccccc3C2)nc1	0	0	0	0	0	0.6	0	0	0	0
CC(C)NC(=O)Nc1cccc2c1O[C@H](CN(C)S(=O)(=O)c1ccc(F)cc1)[C@@H](C)CN([C@H](C)CO)C2=O	0	0	-	0	0	0	0	0	0	0
Cc1nc2c(ncn2-c2ccccc2)c(=O)n1NC(=O)CN1CCCCC1	0	0	0	0	0	0	-	-	-	-

High-throughput results: PubChem, several laboratories
